CRFBP-R2 block = antagonists of CRF-BP/CRF-R2 complex, primary screen, cell-based, HEK293, calcium dye fluorescence, uHTS; AID 588475, 2011; CRF-induced calcium fluorescence; 350,000 compounds, 0.59% hits; inhibition, % at 11.8 µM;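 active means inhibition of the ligand-induced calcium signal above about 50% at the single tested concentration, limit read from the data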
PKA-R2B act = activators of PKA-R2B holoenzyme, primary screen, biochemical, fluorescence polarization, Cy5-IP20, human | cAMP-dependent protein kinase catalytic subunit beta (Homo sapiens) + cAMP-dependent … | PKA-R2B holoenzyme dissociation; R2B truncated from residue 108, S112A mutant; 0% DMSO only, 100% 113 µM cGMP | activation, % at 11.4 µM | 340,000 compounds, 0.079% hits | AID 504700, 2011;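 active means activation above a cutoff set at the mean over all compounds plus 3 SD, cut at about 18% in these data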;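 further: higher means more holoenzyme dissociation and a rise in polarization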
S100A4 inh HTS = inhibitors of S100A4-myosin IIA peptide binding, primary screen, biochemical, fluorescence polarization, TAMRA-MyoIIA peptide. inhibition, % at 10.7 µM. 360,000 compounds, 0.14% hits. Protein S100-A4 (Homo sapiens), P26447. AID 652163, 2013;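 active means mean inhibition of at least 70% across replicates, with every replicate also reaching that level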
Target sequence (P26447 whole entry, looked up): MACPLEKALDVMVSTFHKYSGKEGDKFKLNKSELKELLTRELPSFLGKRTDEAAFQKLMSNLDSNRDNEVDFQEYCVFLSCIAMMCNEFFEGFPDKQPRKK
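Test system – S100A4 monomer (human) · Compound – single-point compound testing · Schedule – 5 min incubation before reading · Probe or stimulus – TAMRA-labelled myosin IIA heavy-chain peptide probe, 5 nM · Benchmarks – neutral control DMSO, positive control TFP · Medium – Calcium-containing HEPES buffer, pH 7.2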
SIRT5 inh = SIRT5 desuccinylase inhibitors, primary screen, biochemical, fluorescence imaging, single point, set 5 | NAD-dependent protein deacylase sirtuin-5, mitochondrial (Homo sapiens), Q9NXA8 | Purified SirT5, succinyl-peptide AMC, trypsin-coupled fluorescence | inhibition, % at 15 µM | 330,000 compounds, 1.1% hits | AID 652115, 2013; in the data active means inhibition above about 15%
Target sequence (Q9NXA8 whole entry, looked up): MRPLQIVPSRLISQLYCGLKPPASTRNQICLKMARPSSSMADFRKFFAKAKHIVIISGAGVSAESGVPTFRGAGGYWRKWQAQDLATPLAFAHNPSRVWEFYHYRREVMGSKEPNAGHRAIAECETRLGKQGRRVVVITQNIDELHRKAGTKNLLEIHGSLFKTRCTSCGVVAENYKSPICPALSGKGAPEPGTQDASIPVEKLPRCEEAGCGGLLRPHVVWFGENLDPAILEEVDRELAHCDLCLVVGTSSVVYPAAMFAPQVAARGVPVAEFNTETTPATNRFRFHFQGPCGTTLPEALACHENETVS
PKA-R1A act = activators of PKA-R1A holoenzyme, primary screen, biochemical, fluorescence polarization, Cy5-IP20, bovine R1A, mouse PKAc. cAMP-dependent protein kinase type I-alpha regulatory subunit (Bos taurus) + …. PKA-R1A dissociation; scaled: DMSO 0%, 113 µM cGMP 100%. activation, % at 11.4 µM. 340,000 compounds, 0.083% hits. AID 504707, 2011;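 active means percent activation above the mean of all tested compounds plus 3 SD, cut at about 19% in these data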;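 further: higher means more PKAc released from R1A so a rise in polarization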
A number is an active result; – = inactive; · = no result given. Sampled rows, rich in hits. Any-hit rate of the full collection: about 1.5%.

SMILES	CRFBP-R2 block	PKA-R2B act	S100A4 inh HTS	SIRT5 inh	PKA-R1A act
Cc1ccccc1NC(=O)COC(=O)CCC(=O)c1cccs1	–	–	–	15.4	–
O=C(O)C(Cc1ccccc1)Nc1ccc([N+](=O)[O-])cc1[N+](=O)[O-] (stereo not drawn)	53	–	–	·	–
COc1cccc(-c2ccc([C@H]3[C@@H](CO)N4C(=O)CN(C(=O)C5CCOCC5)C[C@@H]34)cc2)c1	·	·	–	–	·
COC(=O)[C@@]1(Cc2ccc(F)cc2)[C@H]2c3cc(C(=O)N(C)C)n(Cc4cc(F)cc5c4OCOC5)c3C[C@H]2CN1C(=O)c1ccccc1	·	·	–	–	·
CC(C)CC#Cc1ccc2c(c1)O[C@@H](CN(C)CC1CCOCC1)[C@H](C)CN([C@H](C)CO)S2(=O)=O	·	·	–	17	·
Cc1ccc(S(=O)c2ccc([N+](=O)[O-])c3nonc23)cc1 (stereo not drawn)	–	–	–	15	–
C[C@H]1CN([C@@H](C)CO)S(=O)(=O)c2ccc(-c3cccc(F)c3)cc2O[C@@H]1CN(C)S(=O)(=O)c1ccccc1	·	·	–	15.6	·
CCCN(C)C[C@@H]1Oc2cc(C#CCC3CCCC3)ccc2S(=O)(=O)N([C@H](C)CO)C[C@@H]1C	·	·	–	–	·
COc1cccc(S(=O)(=O)N(C)C[C@H]2Oc3cc(C4=CCCC4)ccc3S(=O)(=O)N([C@@H](C)CO)C[C@H]2C)c1	·	·	–	21	·
C/[N+]([O-])=C\C1C(=O)CC(C)(C)CC1=O	53.4	–	–	–	–
O=C(NCCCCCCNC(=O)N1CCCCCC1)N1CCCCCC1	76	–	·	·	–
C[C@H](CO)N1C[C@H](C)[C@H](CN(C)S(=O)(=O)c2ccc(Cl)cc2)Oc2ccc(NC(=O)Nc3ccc(F)cc3)cc2C1=O	·	·	–	15.2	·
C[C@@H]1CCCCO[C@@H](CN(C)C(=O)c2ccccc2)[C@@H](C)CN([C@@H](C)CO)C(=O)c2cc(NC(=O)CCC(F)(F)F)ccc2O1	·	·	–	–	·
CNC(=S)N/N=C/C1=CCC2CC1C2(C)C (stereo not drawn)	–	–	–	–	–
C[C@@H]1CN([C@H](C)CO)S(=O)(=O)c2ccc(C#CCN(C)C)cc2O[C@@H]1CN(C)CC1CC1	·	·	96	–	·
CCOC(=O)CSC1=C(C#N)C(c2ccc(F)cc2)C(C(C)=O)=C(C)N1 (stereo not drawn)	–	–	·	·	–
COc1ccccc1-c1ccc2c(c1)O[C@@H](CN(C)C(C)=O)[C@@H](C)CN([C@@H](C)CO)S2(=O)=O	·	·	–	–	·
CC1CCCN(C(=O)Nc2ccc(Br)cc2Cl)C1 (stereo not drawn)	–	–	–	–	–
C[C@@H]1CCCCO[C@H](CN(C)S(=O)(=O)c2ccc(F)cc2)[C@@H](C)CN([C@H](C)CO)C(=O)c2cc(NC(=O)CCCCCC(=O)Nc3ccccc3N)ccc2O1	·	·	–	–	·
COC(=O)[C@H]1[C@H](CO)[C@H]2Cn3c(ccc(-c4ccc(F)cc4)c3=O)[C@H]2N1Cc1ccccn1	·	·	–	–	·
C[C@H](CO)N1C[C@H](C)[C@@H](CN(C)C(=O)Nc2ccc(C(F)(F)F)cc2)Oc2ccc(N(C)C)cc2CC1=O	·	·	–	–	·
COc1ccc(C(=O)Nc2cccc3cccnc23)cc1OC	–	–	–	20	–
CCOC(=O)C(C)(C)NS(=O)(=O)c1ccc(Cl)c([N+](=O)[O-])c1	–	–	–	–	–
COc1ccc(OC)c(NC(=O)c2ccccc2NS(=O)(=O)c2cccc3cccnc23)c1	74	–	·	·	–
N#Cc1c(N)nc(SC2CCCCC2=O)c(C#N)c1-c1ccco1 (stereo not drawn)	106	–	·	·	–
SMILES	CRFBP-R2 block	PKA-R2B act	S100A4 inh HTS	SIRT5 inh	PKA-R1A act
COc1ccc(NC(=O)N(C)C[C@@H]2Oc3cc(C#CCC(C)C)ccc3S(=O)(=O)N([C@@H](C)CO)C[C@H]2C)cc1	·	·	–	31	·
COc1ccccc1/C=C/C(=O)OCC(=O)Nc1ccccc1Sc1ccccc1	–	–	–	18	–
C[C@@H]1CN([C@@H](C)CO)S(=O)(=O)c2ccc(C3=CCCCC3)cc2O[C@H]1CN(C)S(=O)(=O)c1ccc(F)cc1	·	·	–	26.1	·
C[C@H]1CCCCO[C@@H](CN(C)Cc2ccc(C(F)(F)F)cc2)[C@@H](C)CN([C@@H](C)CO)C(=O)c2cc(NS(=O)(=O)c3cccs3)ccc2O1	·	·	–	–	·
Cc1cc(O)c2c(-c3ccccc3)cc(=O)oc2c1	–	–	·	·	–
Cc1ccc(NC(=O)CCNS(=O)(=O)c2cccs2)cc1F	–	–	–	–	–
C[C@@H]1CN([C@@H](C)CO)S(=O)(=O)c2ccc(C#CC(C)(C)O)cc2O[C@H]1CN(C)Cc1ccccc1	·	·	–	–	·

Assay outcomes from PubChem.
